Peptide text beside a SMILES is read from it.
Key:
Assay type in all cases: cell-based, human
[1] = system: PDO-S (ICC patient-derived organoid); assay: Drug sensitivity experiment of organoids; conditions: by IC50, 24 h, CellTiter-Glo
[2] = system: PDO-K (ICC patient-derived organoid); assay: Drug sensitivity experiment of organoids; conditions: by IC50, 24 h, CellTiter-Glo; for overall sensitivity of the three PDOs: overall across PDO-K, PDO-S and PDO-L
[3] = system: PDO-L (ICC patient-derived organoid); assay: Drug sensitivity experiment of organoids; conditions: by IC50, 24 h, CellTiter-Glo
[4] = system: HIBEpiC cells; assay: Membrane potential; conditions: 1 x 10^5 cells/mL, peptide 2.5, 5, 10, 20 µM, 1 h
Outline: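 A cell suspension at 1 × 10^5 cells/mL was incubated 1 h with peptide at 0 (control), 2.5, 5, 10 or 20 µM. The mixture was then loaded into a folded capillary cell, and zeta potential was read on a NanoZetasizer.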

| Compound | rank of therapeutic effect among the drugs, PDO-S [1] | rank of therapeutic effect among the drugs, PDO-K [2] | overall sensitivity of the three PDOs [2] | rank of therapeutic effect among the drugs, PDO-L [3] | change of zeta potential of normal cells after peptide treatment [4] |
| --- | --- | --- | --- | --- | --- |
| Nc1ccn([C@@H]2O[C@H](CO)[C@@H](O)C2(F)F)c(=O)n1 [Gemcitabine] | most effective | – | – | – | – |
| CC(C)C[C@H](NC(=O)[C@H](CC(C)C)NC(=O)[C@H](CCCCN)NC(=O)[C@H](CCCCN)NC(=O)[C@H](CC(C)C)NC(=O)[C@H](CC(C)C)NC(=O)[C@H](CCCCN)NC(=O)[C@H](CCCCN)NC(=O)[C@H](CC(C)C)NC(=O)[C@H](CC(C)C)NC(=O)[C@H](CCCCN)NC(=O)[C@H](CCCCN)NC(=O)[C@H](CC(C)C)NC(=O)[C@@H](N)CC(C)C)C(N)=O [KL-8] (H-LLKKLLKKLLKKLL-NH2) | – | best therapeutic effect | highest sensitivity | best therapeutic effect | no statistically significant changes |
| CNC(=O)c1cc(Oc2ccc(NC(=O)Nc3ccc(Cl)c(C(F)(F)F)c3)cc2)ccn1 [Sorafenib, reference compound] | – | – | lowest sensitivity | – | – |

— PMC12217639 (Scientific Reports, 2025)
